From ChEMBL document CHEMBL1949521, “Discovery of CC-930, an orally active anti-fibrotic JNK inhibitor” (Bioorg Med Chem Lett, 2012)
In brackets after ≈: the same amount, converted by molar mass. Activity calls are given as the source filed them. No cut-off for these calls is given here.

What was measured:
[1] = molecular target: Mitogen-activated protein kinase 8 (Homo sapiens, UniProt P45983); test: Inhibition of hexa-His-tagged JNK1 expressed in baculoviral system using GST-tagged c-Jun as substrate preincubated for 15 mins prior ATP addition measured after 60 mins by scintillation counting
Sequence of Mitogen-activated protein kinase 8 (P45983 whole entry): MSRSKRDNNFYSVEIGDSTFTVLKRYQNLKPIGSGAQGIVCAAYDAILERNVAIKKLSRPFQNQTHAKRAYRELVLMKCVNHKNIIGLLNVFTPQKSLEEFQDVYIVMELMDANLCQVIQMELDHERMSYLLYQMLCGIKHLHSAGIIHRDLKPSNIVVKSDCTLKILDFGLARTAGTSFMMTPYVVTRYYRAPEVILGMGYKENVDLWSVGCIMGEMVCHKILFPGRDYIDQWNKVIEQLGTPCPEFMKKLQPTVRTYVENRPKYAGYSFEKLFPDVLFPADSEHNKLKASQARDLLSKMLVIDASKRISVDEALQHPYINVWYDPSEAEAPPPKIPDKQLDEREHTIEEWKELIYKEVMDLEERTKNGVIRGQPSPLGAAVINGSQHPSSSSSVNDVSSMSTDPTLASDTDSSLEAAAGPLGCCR

[2] = molecular target: Mitogen-activated protein kinase 14 (Homo sapiens, UniProt Q16539); test: Inhibition of p38alpha using myelin basic protein as substrate preincubated for 15 mins prior ATP addition measured after 60 mins by scintillation counting
Sequence of Mitogen-activated protein kinase 14 (Q16539 whole entry): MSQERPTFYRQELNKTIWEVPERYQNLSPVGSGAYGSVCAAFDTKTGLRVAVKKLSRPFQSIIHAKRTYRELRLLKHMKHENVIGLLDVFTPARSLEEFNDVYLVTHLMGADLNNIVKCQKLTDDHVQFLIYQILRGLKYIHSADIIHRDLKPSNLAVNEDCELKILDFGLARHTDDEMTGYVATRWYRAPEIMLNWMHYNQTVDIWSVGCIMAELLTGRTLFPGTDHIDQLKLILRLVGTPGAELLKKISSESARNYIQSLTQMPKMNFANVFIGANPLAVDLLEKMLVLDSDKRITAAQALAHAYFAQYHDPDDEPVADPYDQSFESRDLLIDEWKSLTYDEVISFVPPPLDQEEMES

[3] = Oral bioavailability in rat; assay type: ADME, organism-based; details: in vivo
[4] = molecular target: c-Jun N-terminal kinase, JNK (Homo sapiens, UniProt P45983+P53779+P45984); test: Inhibition of JNK-mediated GST tagged c-Jun phosphorylation in human Jurkat T cells compound treated for 30 mins prior anisomycin stimulation measured after 40 mins by fluorescence spectrophotometry; assay type: cell-based
[5] = Clearance in rat at 2 mg/kg, iv; assay type: ADME, organism-based; parameters: dose 2 mg/kg, route intravenous; details: in vivo
Outline: (§1)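 Rats dosed intravenously at 2 mg/kg in a solution of 5% DMA and 30% PEG 400.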

[6] = AUC in rat at 10 mg/kg, po; assay type: ADME, organism-based; parameters: dose 10 mg/kg, route oral; details: plasma
Outline: (§2)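 Oral dose of 10 mg/kg given as a suspension in aqueous 0.5% CMC/0.25% Tween 80. Plasma AUC, Cmax and Tmax were taken from the oral arm. Bioavailability was derived against the intravenous arm in the same species.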

[7] = tested on: Canis familiaris; test: AUC in dog at 1 mg/kg, iv; assay type: ADME, organism-based, Canis lupus familiaris, Plasma; parameters: dose 1 mg/kg, route intravenous; details: in vivo
[8] = tested on: Salmonella typhimurium; test: Mutagenic activity in Salmonella Typhimurium by Ames test; assay type: toxicity, organism-based; details: salmonella enterica subsp. enterica serovar typhimurium
[9] = tested on: Rattus norvegicus; test: Toxicity in rat assessed as adverse effects at 90 mg/kg, po qd for 4 days; assay type: organism-based; parameters: dose 90 mg/kg, route oral; details: in vivo, 96 h
Outline: (§3)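 Male rats dosed once daily for 4 days by oral gavage with suspensions in aqueous CMC at 30, 90 and 300 mg/kg. Adverse observations were recorded and histology examined.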

[10] = Oral bioavailability in cynomolgus monkey at 10 mg/kg; assay type: ADME, organism-based, Macaca fascicularis; details: in vivo; outline: as §2
[11] = molecular target: Cytochrome P450 2D6 (Homo sapiens, UniProt P10635); test: Inhibition of CYP2D6; assay type: ADME
Sequence of Cytochrome P450 2D6 (P10635 whole entry): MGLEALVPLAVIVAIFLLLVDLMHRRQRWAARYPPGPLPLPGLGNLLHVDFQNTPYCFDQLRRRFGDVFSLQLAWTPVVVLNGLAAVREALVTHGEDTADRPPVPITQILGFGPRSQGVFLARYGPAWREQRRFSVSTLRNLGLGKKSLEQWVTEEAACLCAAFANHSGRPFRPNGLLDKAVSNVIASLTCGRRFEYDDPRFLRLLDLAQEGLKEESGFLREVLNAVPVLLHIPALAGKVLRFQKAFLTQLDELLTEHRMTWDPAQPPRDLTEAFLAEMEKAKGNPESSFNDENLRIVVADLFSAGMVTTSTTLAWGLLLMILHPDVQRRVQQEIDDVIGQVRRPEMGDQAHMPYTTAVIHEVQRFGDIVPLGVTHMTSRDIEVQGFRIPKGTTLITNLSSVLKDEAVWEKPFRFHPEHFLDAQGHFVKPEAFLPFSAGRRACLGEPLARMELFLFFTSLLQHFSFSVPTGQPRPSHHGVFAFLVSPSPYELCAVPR

[12] = Tmax in dog at 10 mg/kg, po; assay type: ADME, organism-based, Canis lupus familiaris; parameters: dose 10 mg/kg, route oral; details: in vivo; outline: as §2
[13] = tested on: Canis familiaris; test: AUC in dog at 10 mg/kg, po; assay type: ADME, organism-based, Canis lupus familiaris, Plasma; parameters: dose 10 mg/kg, route oral; details: in vivo; outline: as §2
[14] = Mean residence time in dog at 1 mg/kg, iv; assay type: ADME, organism-based, Canis lupus familiaris; parameters: dose 1 mg/kg, route intravenous; details: in vivo
[15] = molecular target: Mitogen-activated protein kinase 3 (Homo sapiens, UniProt P27361); test: Inhibition of ERK1
Sequence of Mitogen-activated protein kinase 3 (P27361 whole entry): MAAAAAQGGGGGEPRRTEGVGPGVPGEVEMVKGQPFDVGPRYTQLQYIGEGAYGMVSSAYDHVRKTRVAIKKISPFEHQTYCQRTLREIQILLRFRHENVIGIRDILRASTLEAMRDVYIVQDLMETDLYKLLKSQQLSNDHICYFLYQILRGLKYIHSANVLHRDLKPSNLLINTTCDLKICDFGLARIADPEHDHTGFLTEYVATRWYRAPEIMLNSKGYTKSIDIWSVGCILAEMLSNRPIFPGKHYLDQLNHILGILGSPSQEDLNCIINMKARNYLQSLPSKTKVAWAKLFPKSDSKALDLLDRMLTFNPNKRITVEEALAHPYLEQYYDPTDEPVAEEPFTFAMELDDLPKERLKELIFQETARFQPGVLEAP

[16] = AUC in rat at 2 mg/kg, iv; assay type: ADME, organism-based; parameters: dose 2 mg/kg, route intravenous; details: plasma; outline: as §1
[17] = Oral bioavailability in rat at 10 mg/kg; assay type: ADME, organism-based; details: in vivo; outline: as §2
[18] = tested on: Mus musculus; test: Antifibrotic activity in bleomycin-induced C57B1/6 mouse model assessed as inhibition of monocytes in bronchoalveolar lavage at 25 to 150 mg/kg, po bid administered 2 hrs prior bleomycin induction for 13 days; assay type: functional, organism-based; details: Lung
Outline: (§4)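 Mice received oral doses prophylactically at 25, 50, 100 and 150 mg/kg before bleomycin instillation, then twice daily for 13 days. White blood cells, monocytes and lymphocytes were counted in bronchoalveolar lavage, and lung fibrosis was scored, each against a vehicle control.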

[19] = Cmax in dog at 10 mg/kg, po; assay type: ADME, organism-based, Canis lupus familiaris; parameters: dose 10 mg/kg, route oral; details: in vivo; outline: as §2
[20] = Lipophilicity, log D of the compound; assay type: physicochemical; details: octanol/water
[21] = Solubility in simulated intestinal fluid; assay type: physicochemical
[22] = Tmax in cynomolgus monkey at 10 mg/kg, po; assay type: ADME, organism-based, Macaca fascicularis; parameters: dose 10 mg/kg, route oral; details: in vivo; outline: as §2
[23] = Volume of distribution at steady state in cynomolgus monkey at 1 mg/kg, iv; assay type: ADME, organism-based, Macaca fascicularis; parameters: dose 1 mg/kg, route intravenous; details: in vivo, read-out: Vdss
Outline: (§5)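 Intravenous dose of 1 mg/kg given to monkeys in a solution of 5% DMA and 95% isotonic citrate buffer (50 mM, pH 5.0).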

[24] = Dissociation constant, pKa of the compound; assay type: physicochemical
[25] = Clearance in cynomolgus monkey at 1 mg/kg, iv; assay type: ADME, organism-based, Macaca fascicularis; parameters: dose 1 mg/kg, route intravenous; details: in vivo; outline: as §5
[26] = tested on: Mus musculus; test: Antifibrotic activity in bleomycin-induced C57B1/6 mouse model assessed as reduction in lung fibrosis score compound po bid administered 2 hrs prior bleomycin induction for 13 days; assay type: functional, organism-based; outline: as §4
[27] = Volume of distribution at steady state in dog at 1 mg/kg, iv; assay type: ADME, organism-based, Canis lupus familiaris; parameters: dose 1 mg/kg, route intravenous; details: in vivo, read-out: Vdss
[28] = AUC in cynomolgus monkey at 10 mg/kg, po; assay type: ADME, organism-based, Macaca fascicularis; parameters: dose 10 mg/kg, route oral; details: plasma; outline: as §2
[29] = tested on: Mus musculus; test: Antifibrotic activity in bleomycin-induced C57B1/6 mouse model assessed as inhibition of lymphocytes in bronchoalveolar lavage at 25 to 150 mg/kg, po bid administered 2 hrs prior bleomycin induction for 13 days; assay type: functional, organism-based; details: Lung; outline: as §4
[30] = Mean residence time in cynomolgus monkey at 1 mg/kg, iv; assay type: ADME, organism-based, Macaca fascicularis; parameters: dose 1 mg/kg, route intravenous; details: in vivo; outline: as §5
[31] = tested on: Mus musculus; test: Antifibrotic activity in bleomycin-induced C57B1/6 mouse model assessed as inhibition of white blood cells in bronchoalveolar lavage at 25 to 150 mg/kg, po bid administered 2 hrs prior bleomycin induction for 13 days; assay type: functional, organism-based; details: Lung; outline: as §4
[32] = tested on: Rattus norvegicus; test: Antiinflammatory activity in CD rat assessed as inhibition of LPS-stimulated TNFalpha production at 10 mg/kg, po administered 1 hr prior LPS challenge measured after 90 mins by ELISA; assay type: functional
Outline: (§6)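 Acute PK-PD model in rats: compound given by oral gavage at 10 or 30 mg/kg, then lipopolysaccharide injected, and plasma TNF-alpha release measured.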

[33] = tested on: Canis familiaris; test: Oral bioavailability in dog at 10 mg/kg; assay type: ADME, organism-based, Canis lupus familiaris; details: in vivo; outline: as §2
[34] = Mean residence time in rat at 2 mg/kg, iv; assay type: ADME, organism-based; parameters: dose 2 mg/kg, route intravenous; details: in vivo; outline: as §1
[35] = tested on: Rattus norvegicus; test: Antiinflammatory activity in CD rat assessed as inhibition of LPS-stimulated TNFalpha production at 30 mg/kg, po administered 1 hr prior LPS challenge measured after 90 mins by ELISA; assay type: functional; outline: as §6
[36] = Cmax in rat at 10 mg/kg, po; assay type: ADME, organism-based; parameters: dose 10 mg/kg, route oral; details: in vivo; outline: as §2
[37] = molecular target: Cytochrome P450 3A4 (Homo sapiens, UniProt P08684); test: Inhibition of CYP3A4; assay type: ADME
Sequence of Cytochrome P450 3A4 (P08684 whole entry): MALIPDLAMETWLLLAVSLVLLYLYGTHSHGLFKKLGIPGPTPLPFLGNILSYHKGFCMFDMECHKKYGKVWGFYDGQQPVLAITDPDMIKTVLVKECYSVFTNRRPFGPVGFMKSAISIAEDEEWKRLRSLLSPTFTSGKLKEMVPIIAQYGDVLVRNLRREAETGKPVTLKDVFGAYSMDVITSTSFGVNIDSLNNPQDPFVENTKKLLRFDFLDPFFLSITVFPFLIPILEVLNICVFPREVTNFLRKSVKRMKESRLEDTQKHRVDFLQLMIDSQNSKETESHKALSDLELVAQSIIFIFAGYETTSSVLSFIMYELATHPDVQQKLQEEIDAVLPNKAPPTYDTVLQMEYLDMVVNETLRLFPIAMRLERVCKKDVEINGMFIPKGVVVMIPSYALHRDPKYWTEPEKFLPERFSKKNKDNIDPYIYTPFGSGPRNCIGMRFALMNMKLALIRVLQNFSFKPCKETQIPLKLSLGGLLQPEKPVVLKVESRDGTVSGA

[38] = tested on: Rattus norvegicus; test: Toxicity in rat assessed as histological changes at 90 mg/kg, po qd for 4 days; assay type: organism-based; parameters: dose 90 mg/kg, route oral; details: in vivo, 96 h; outline: as §3
[39] = Cmax in cynomolgus monkey at 10 mg/kg, po; assay type: ADME, organism-based, Macaca fascicularis; parameters: dose 10 mg/kg, route oral; details: in vivo; outline: as §2
[40] = tested on: Mus musculus; test: Antifibrotic activity in bleomycin-induced C57B1/6 mouse model assessed as reduction in lung fibrosis score at 25 to 150 mg/kg, po bid administered 2 hrs prior bleomycin induction for 13 days; assay type: functional; parameters: scale not given: the % may be the effect or the level left; details: dose mg/kg 25-150; outline: as §4
[41] = AUC in cynomolgus monkey at 1 mg/kg, iv; assay type: ADME, organism-based, Macaca fascicularis; parameters: dose 1 mg/kg, route intravenous; details: plasma; outline: as §5
[42] = Tmax in rat at 10 mg/kg, po; assay type: ADME, organism-based; parameters: dose 10 mg/kg, route oral; details: in vivo; outline: as §2
[43] = Volume of distribution at steady state in rat at 2 mg/kg, iv; assay type: ADME, organism-based; parameters: dose 2 mg/kg, route intravenous; details: in vivo, read-out: Vdss; outline: as §1
[44] = Clearance in dog at 1 mg/kg, iv; assay type: ADME, organism-based, Canis lupus familiaris; parameters: dose 1 mg/kg, route intravenous; details: in vivo

O[C@H]1CC[C@H](Nc2ncc3nc(Nc4ccc(F)cc4F)n(C4CCCC4)c3n2)CC1 gave an IC50 [1] of 120 nM, an IC50 [2] of 560 nM and a bioavailability [3] of 68%. For the same compound, the IC50 [4] was 440 nM, the clearance [5] was 59 mL/min/kg and the AUC [6] was 2.7 µM·h.
For O[C@H]1CC[C@H](Nc2ncc3nc(Nc4c(F)cc(F)cc4F)n([C@H]4CCOC4)c3n2)CC1 [TANZISERTIB], the AUC [7] was 11 µM·h, the Activity [8] was “Non-toxic” and the Activity [9] was “Non-toxic”. For the same compound, the bioavailability [10] was 77%, the “inhibition (INH)” value [11] was “Not Active” and the Tmax [12] was 2.5 h. It also gave an AUC [13] of 86 µM·h, an MRT [14] of 7.3 h and an IC50 [15] of 480 nM. It also gave an IC50 [2] of 3400 nM, an AUC [16] of 1.9 µM·h and a bioavailability [17] of 30%. For the same compound, the inhibition [18] was “Active”, the Cmax [19] was 7.2 µM and the logD [20] was 1.93. For the same compound, the solubility [21] was 780 µg/mL (≈ 1740 µM), the bioavailability [3] was 30% and the Tmax [22] was 1.3 h. It also gave a Vd [23] of 1.6 L/kg, a pKa [24] of 5.47 and a clearance [25] of 2.9 mL/min/kg. For the same compound, the Activity [26] was “Dose-dependent effect”, the Vd [27] was 1.5 L/kg and the clearance [5] was 39 mL/min/kg. For the same compound, the AUC [28] was 100 µM·h, the inhibition [29] was “Active” and the MRT [30] was 10 h. The inhibition [31] was “Active”, the inhibition in vivo at 10 mg/kg [32] was 23% and the F [33] was 27%. The MRT [34] was 0.7 h, the inhibition in vivo at 30 mg/kg [35] was 77% and the Cmax [36] was 0.7 µM. For the same compound, the “inhibition (INH)” value [37] was “Not Active”, the Activity [38] was “Non-toxic” and the Cmax [39] was 11 µM. It also gave an AUC [6] of 3.1 µM·h, an Activity [40] of 18% and an AUC [41] of 13 µM·h. The Tmax [42] was 1.5 h, the Vd [43] was 1.7 L/kg and the clearance [44] was 3.4 mL/min/kg.
Fc1ccc(Nc2nc3cnc(C4CCOCC4)nc3n2C2CCCC2)c(F)c1 showed an IC50 [1] of 900 nM and an IC50 [2] of 230 nM.
Compound CS(=O)(=O)N[C@H]1CC[C@H](Nc2ncc3nc(Nc4ccc(F)cc4F)n(C4CCOCC4)c3n2)CC1 has an IC50 [1] of 880 nM and an IC50 [2] of 860 nM.
